Experimental data taken from paper PMC5008228 (Journal of Parkinson's Disease, 2016).
Where “and” joins values, the source holds several entries; their conditions need not be identical. Identical values can stand only once. Entries after “also recorded” stand apart in the source; their conditions may differ.

How the values were obtained:
Assay type in all cases: in vivo, human
PDD or DLB participants [1] = assay: Mini Mental State Examination; details: for MMSE score: individual participants; for MMSE score, AVG: group AVG (Screening AVG 15.4); for Average increase in MMSE: six months (24-week) compared to baseline
PDD or DLB participants [2] = assay: Scales for Outcomes in Parkinson's disease-Cognition; details: for SCOPA-Cog (**/43) score: individual participants; for Average increase in SCOPA-Cog: six months compared to baseline
PDD or DLB participants [3] = assay: Safety and tolerability, adverse events
PDD or DLB participants [4] = assay: QTc interval by EKG; details: returned to normal range in subsequent visits
PDD or DLB participants [5] = assay: Laboratory blood chemistry; details: 150 mg group
Outline: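 PDD or DLB participants (n = 5 at 150 mg, n = 7 at 300 mg) took oral doses daily for 24 weeks. Blood chemistry (lipids, phosphate, bilirubin, electrolytes, lipase, α-amylase, ALT, AST) plus CBC with differential were drawn every two weeks for the first two months, then monthly. EKGs and physical/neurological exams were done at the same visits.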

homovanillic acid (HVA) = assay: HVA measurement by ELISA
α-synuclein = α-synuclein sandwich ELISA in CSF and plasma; details: for Plasma α-synuclein vs baseline: 2 months
DJ-1 = assay: Neurodegenerative disease magnetic bead panel, DJ-1
S100B = assay: Neurodegenerative disease magnetic bead panel, S100B
[6] = system: Neuron Specific Enolase (NSE); assay: Neurodegenerative disease magnetic bead panel, NSE; details: 6 months
total tau = assay: Neurodegenerative disease magnetic bead panel, total tau and p-tau181
Aβ40 = assay: Neurodegenerative disease magnetic bead panel, Aβ40
Aβ42 = assay: Neurodegenerative disease magnetic bead panel, Aβ42; details: 150 mg group

## Cc1cn(-c2cc(NC(=O)c3ccc(C)c(Nc4nccc(-c5cccnc5)n4)c3)cc(C(F)(F)F)c2)cn1 [Nilotinib]
PDD or DLB participants [1]; 300 ng (sub-heading as printed) oral daily, Week-12
  MMSE score: 29 and 26 and 25 and 28 and 1 and 6
PDD or DLB participants [1]; 300 ng (sub-heading as printed) oral daily, Week-16
  MMSE score: 27 and 29 and 25 and 14 and 6 and 12
PDD or DLB participants [1]; 300 ng (sub-heading as printed) oral daily, Week-20
  MMSE score: 26 and 30 and 25 and 24 and 2 and 6
PDD or DLB participants [1]; 300 ng (sub-heading as printed) oral daily, Week-24
  MMSE score: 28 and 30 and 25 and 26 and 5 and 9
PDD or DLB participants [1]; 150 mg oral daily, Week-4
  MMSE score, AVG: 17.4
  MMSE score: 20 and 0 and 11 and 28
PDD or DLB participants [1]; 150 mg oral daily, Week-8
  MMSE score, AVG: 18
  MMSE score: 22 and 1 and 11 and 29 and 27
PDD or DLB participants [1]; 150 mg oral daily, Week-12
  MMSE score, AVG: 18
  MMSE score: 21 and 1 and 11 and 29 and 28
PDD or DLB participants [1]; 150 mg oral daily, Week-16
  MMSE score, AVG: 18.6
  MMSE score: 26 and 1 and 8 and 30 and 28
PDD or DLB participants [1]; 150 mg oral daily, Week-20
  MMSE score, AVG: 18.4
  MMSE score: 26 and 1 and 10 and 30 and 25
PDD or DLB participants [1]; 150 mg oral daily, Week-24
  MMSE score, AVG: 19.25
  MMSE score: 23 and 2 and 29
PDD or DLB participants [1]; 150 mg oral daily
  Average increase in MMSE: 3.85 points
PDD or DLB participants [1]; 300 mg oral daily
  Average increase in MMSE: 3.5 points
PDD or DLB participants [2]; 150 mg oral daily, Week-8, group AVG (Screening AVG 9.4)
  SCOPA-Cog (**/43) score, AVG: 10
PDD or DLB participants [2]; 150 mg oral daily, Week-8
  SCOPA-Cog (**/43) score: 5 and 0 and 4 and 23 and 18
PDD or DLB participants [2]; 150 mg oral daily, Week-20, group AVG (Screening AVG 9.4)
  SCOPA-Cog (**/43) score, AVG: 9.6
PDD or DLB participants [2]; 150 mg oral daily, Week-20
  SCOPA-Cog (**/43) score: 3 and 1 and 0 and 26 and 18
PDD or DLB participants [2]; 150 mg oral daily, Week-24, group AVG (Screening AVG 9.4)
  SCOPA-Cog (**/43) score, AVG: 11.25
PDD or DLB participants [2]; 150 mg oral daily, Week-24
  SCOPA-Cog (**/43) score: 4 and 0 and 23 and 18
PDD or DLB participants [2]; 150 mg oral daily
  Average increase in SCOPA-Cog: 1.85 points
PDD or DLB participants [2]; 300 mg oral daily, Week-8, group AVG (Screening AVG 10.33)
  SCOPA-Cog (**/43) score, AVG: 12.17
PDD or DLB participants [2]; 300 mg oral daily, Week-8
  SCOPA-Cog (**/43) score: 22 and 30 and 11 and 9 and 0 and 1
PDD or DLB participants [2]; 300 mg oral daily, Week-20, group AVG (Screening AVG 10.33)
  SCOPA-Cog (**/43) score, AVG: 13.3
PDD or DLB participants [2]; 300 mg oral daily, Week-20
  SCOPA-Cog (**/43) score: 21 and 30 and 19 and 10 and 0
PDD or DLB participants [2]; 300 mg oral daily, Week-24, group AVG (Screening AVG 10.33)
  SCOPA-Cog (**/43) score, AVG: 12.33
PDD or DLB participants [2]; 300 mg oral daily, Week-24
  SCOPA-Cog (**/43) score: 22 and 31 and 10 and 0 and 1
PDD or DLB participants [2]; 300 mg oral daily
  Average increase in SCOPA-Cog: 2 points
PDD or DLB participants [3]; 150 mg group, n = 5
  Serious adverse events (one participant each): hospitalized with pneumonia and UTI
PDD or DLB participants [3]; 300 mg group, n = 7
  Serious adverse events (one participant each): withdrawn at week 4 and diagnosed with myocardial infarct and left bundle block; also recorded: hospitalized with urinary tract infection (UTI)
PDD or DLB participants [3]; once daily oral 150 mg or 300 mg, subjects with PDD or DLB
  Safety and tolerability: may be safe and tolerated
PDD or DLB participants [4]; 150 mg group
  QTc finding in participant NIL 8: slight QTc prolongation >450 ms at week 8
PDD or DLB participants [4]; 300 mg group
  QTc finding in participant NIL 15: two episodes of QTc prolongation >450 ms at week 2 and week 8
PDD or DLB participants [5]
  AEs below normal range of alanine aminotransferase (ALT) level (<100%): three
Homovanillic acid (HVA); 150 mg group, 2 months, t-test
  CSF homovanillic acid (HVA) vs baseline: significantly increased
Homovanillic acid (HVA); 150 mg group, 6 months
  CSF homovanillic acid (HVA) vs baseline: remained elevated (non-significant)
Homovanillic acid (HVA); 300 mg group, 6 months
  CSF homovanillic acid (HVA) vs baseline: significantly increased
α-synuclein; 150 mg group
  Plasma α-synuclein at 6 months compared to 2 months: significantly higher
  Plasma α-synuclein vs baseline: slightly reduced
α-synuclein; 150 mg group, 2 and 6 months
  CSF α-synuclein vs baseline: slightly reduced
α-synuclein; 150 mg group, t-test
  CSF α-synuclein at 2 months compared to 6 months: significantly (t-test) lower
α-synuclein; 300 mg group
  Plasma α-synuclein vs baseline: significantly reduced
α-synuclein; 300 mg group, 6 months
  Plasma α-synuclein: returned to baseline
α-synuclein; 300 mg group, between baseline, 2 and 6 months
  CSF α-synuclein: unaltered
DJ-1; 150 mg group
  CSF DJ-1: trended towards a decrease
DJ-1; 300 mg group, six months
  CSF DJ-1 vs baseline: significantly reduced
S100B; 150 mg group
  CSF S100B level: gradually reduced
S100B; 300 mg group
  CSF S100B level: gradually reduced
[6]; 150 mg group
  CSF NSE level vs baseline: significantly reduced
[6]; 300 mg group
  CSF NSE level vs baseline: significantly reduced
Total tau; 150 mg group, 2 months
  CSF total tau vs baseline: significantly reduced
Total tau; 300 mg group, 6 months
  CSF total tau vs baseline: significantly reduced
Aβ40; 150 mg group
  CSF Aβ40: No changes
Aβ40; 300 mg group, 6 months
  CSF Aβ40 vs baseline: significantly reduced
Aβ42
  CSF Aβ42: No changes
